Measured values taken from ChEMBL document CHEMBL4038317, “Discovery of a Benzamide Derivative That Protects Pancreatic β-Cells against Endoplasmic Reticulum Stress” (J Med Chem, 2017).
Activity calls are given as the source filed them. No cut-off for these calls is given here.

Legend:
INS1 [1] = test: Protection against tunicamycin ER stress-induced suppression of PDX1 mRNA expression in rat INS-1 cells up to 1 uM after 24 hrs by qRT-PCR analysis; format: functional, cell-based
Method in brief: (§1)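 INS-1 cells were exposed to tunicamycin 0.1 μg/mL with compound or DMSO for 24 h. INS1, INS2, PDX1 and MafA mRNA were measured by qRT-PCR and normalized to cyclophilin A by the comparative Ct method. Triplicate wells, 3 independent experiments.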

INS1 [2] = test: Cytoprotective activity in rat INS-1 cells assessed as protection against tunicamycin-induced ER stress-mediated reduction in cell viability after 3 days by CellTiter-Glo assay; settings: INS1, 72 h
INS1 [3] = test: Cytoprotective activity in rat INS-1 cells assessed as protection against tunicamycin-induced ER stress-mediated reduction reduction in cell viability up to 10 uM after 3 days by MTT assay; format: functional, cell-based
Method in brief: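 INS-1 cells, 3×10^3 per well, were exposed to tunicamycin 0.1 μg/mL with compound for 72 h. MTT was added for 3 h at 37 °C, then crystal-dissolving solution for 4 h, and absorbance read at 570 nm. Triplicate wells, three independent experiments.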

INS1 [4] = test: Protection against tunicamycin ER stress-induced suppression of INS1 mRNA expression in rat INS-1 cells up to 1 uM after 24 hrs by qRT-PCR analysis; format: functional, cell-based; method in brief: as §1
INS1 [5] = test: Protection against tunicamycin ER stress-induced suppression of MafA mRNA expression in rat INS-1 cells up to 1 uM after 24 hrs by qRT-PCR analysis; format: functional, cell-based; method in brief: as §1
[6] = target: T1, Eukaryotic translation initiation factor 2-alpha kinase 3 (Rattus norvegicus, UniProt Q9Z1Z1); test: Inhibition of PERK activation in rat INS-1 cells assessed as suppression of tunicamycin-induced CHOP mRNA expression after 8 hrs by qRT-PCR analysis; format: cell-based
T1 sequence (Q9Z1Z1 whole entry): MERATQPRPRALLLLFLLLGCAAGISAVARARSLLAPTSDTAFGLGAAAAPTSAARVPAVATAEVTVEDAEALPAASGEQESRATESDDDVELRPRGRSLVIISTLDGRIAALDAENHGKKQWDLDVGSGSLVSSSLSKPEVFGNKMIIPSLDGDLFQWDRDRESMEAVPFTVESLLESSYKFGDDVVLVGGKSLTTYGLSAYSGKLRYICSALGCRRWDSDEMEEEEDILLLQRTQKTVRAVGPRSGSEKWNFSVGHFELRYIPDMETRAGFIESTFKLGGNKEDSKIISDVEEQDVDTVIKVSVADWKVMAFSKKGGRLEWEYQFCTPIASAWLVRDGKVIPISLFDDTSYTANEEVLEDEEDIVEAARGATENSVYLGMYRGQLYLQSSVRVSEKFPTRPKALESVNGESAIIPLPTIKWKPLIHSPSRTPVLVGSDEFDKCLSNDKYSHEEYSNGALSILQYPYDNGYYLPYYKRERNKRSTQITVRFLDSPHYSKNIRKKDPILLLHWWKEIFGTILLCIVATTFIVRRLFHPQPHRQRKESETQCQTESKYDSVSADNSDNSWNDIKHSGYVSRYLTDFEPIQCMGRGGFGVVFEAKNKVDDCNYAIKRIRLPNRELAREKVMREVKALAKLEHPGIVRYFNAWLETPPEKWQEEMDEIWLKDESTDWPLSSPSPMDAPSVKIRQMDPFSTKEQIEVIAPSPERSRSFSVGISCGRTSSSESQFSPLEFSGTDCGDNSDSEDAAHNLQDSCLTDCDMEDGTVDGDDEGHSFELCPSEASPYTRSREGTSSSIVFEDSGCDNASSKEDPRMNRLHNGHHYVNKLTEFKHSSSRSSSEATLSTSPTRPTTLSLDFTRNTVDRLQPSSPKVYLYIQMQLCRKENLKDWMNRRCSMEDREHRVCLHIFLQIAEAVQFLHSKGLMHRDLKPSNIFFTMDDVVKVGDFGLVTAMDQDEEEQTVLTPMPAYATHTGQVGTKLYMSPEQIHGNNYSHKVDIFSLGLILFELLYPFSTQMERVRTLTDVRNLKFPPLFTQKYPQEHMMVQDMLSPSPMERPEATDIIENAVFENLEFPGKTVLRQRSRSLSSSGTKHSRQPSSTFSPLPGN
Method in brief: (§2)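 INS-1 cells, 4×10^5 per well, were exposed to tunicamycin 0.1 μg/mL with compound or DMSO for 8 h. qRT-PCR for ATF4, CHOP, Bip, GRP94, or spliced XBP1 using splicing-specific primers. Values were normalized to cyclophilin A by ΔΔCt and given as fold over untreated control. Triplicate wells, 3 independent experiments.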

[7] = target: T2, Eukaryotic translation initiation factor 2-alpha kinase 3 (Rattus norvegicus) (UniProt Q9Z1Z1); test: Inhibition of tunicamycin ER stress-induced PERK activation in rat INS-1 cells assessed as suppression of tunicamycin-induced increase in ATF4 protein levels up to 10 uM after 8 hrs by Western blot analysis; format: cell-based
T2 sequence (whole entry): T1 sequence (Q9Z1Z1 whole entry)
Method in brief: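 INS-1 cells were exposed to tunicamycin 0.1 μg/mL with compound or DMSO for 8 h. Lysates were immunoblotted for ATF4 and CHOP (1:1000). Bands were quantified by densitometry and normalized to α-tubulin; 3 independent experiments.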

Rattus norvegicus = organism: Rattus norvegicus; test: Inhibition of tunicamycin ER stress-induced IRE1alpha activation in rat INS-1 cells assessed as suppression of tunicamycin-induced increase in XBP1 mRNA levels up to 10 uM after 8 hrs by qRT-PCR analysis; format: cell-based; method in brief: as §2
Mus musculus [8] = test: Antidiabetic activity in STZ-induced diabetic overnight fasted C57BL/6 mouse model assessed as blood glucose level at 5 mg/kg, ip administrated qd with streptozotocin for 5 days followed by compound administration alone for 2 more weeks measured at 15 mins post last dose relative to control; format: functional, organism-based
Method in brief: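 Same STZ/compound i.p. regimen in male C57BL/6 mice, vehicle group as control. Intraperitoneal glucose tolerance test in overnight-fasted mice: glucose 2 g/kg i.p., blood glucose read at set times after the glucose load.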

Mus musculus [9] = test: Antidiabetic activity in STZ-induced diabetic C57BL/6 mouse model assessed as blood glucose level at 5 mg/kg, ip administrated qd with streptozotocin for 5 days followed by compound administration alone for 2 more weeks measured on every third day during 5 hr fasting (reference value: 422 mg/dL); format: functional
Mus musculus [10] = test: Antidiabetic activity in STZ-induced diabetic C57BL/6 mouse model assessed as decrease in blood glucose level at 5 mg/kg, ip administrated qd with streptozotocin for 5 days followed by compound administration alone for 2 more weeks; format: functional, organism-based; settings: TDE = time-dependent effect

- IC50 [6]: 37 nM
- inhibition [7]: Active
Compound: O=C(NCc1ccc(C(F)(F)F)cc1)c1cccc(CN2CCCCC2)c1
- Activity (INS1 [1]): Active
- EC50 (INS1 [2]): 30 nM
- Activity (INS1 [3]): Active
- Activity (INS1 [4]): Active
- Activity (INS1 [5]): Active
- inhibition (Rattus norvegicus): Active
- Activity (Mus musculus [8]): Active
- Activity (Mus musculus [9]): 314 mg/dL
- Activity (Mus musculus [10]): Tde
